Measured values as given in ChEMBL document CHEMBL1129750, “Bicyclic N-hydroxyurea inhibitors of 5-lipoxygenase: pharmacodynamic, pharmacokinetic, and in vitro metabolic studies characterizing N-hydroxy-N-(2,3-dihydro-6-(phenylmethoxy)-3-benzofuranyl)urea” (J Med Chem, 1996).
Calls of active or inactive are those of the source. The calls are words filed in the database; no cut-off is given here.

Tests used:
[1] = target: T1, Polyunsaturated fatty acid 5-lipoxygenase (Mus musculus) (UniProt P48999); test: Inhibition of leukotriene formation in A-23187-stimulated mouse whole blood using […] ex vivo, activity expressed as percent of control.; type: functional, tissue-based; design: scale not given: the % may be the effect or the level left
T1 sequence (whole entry): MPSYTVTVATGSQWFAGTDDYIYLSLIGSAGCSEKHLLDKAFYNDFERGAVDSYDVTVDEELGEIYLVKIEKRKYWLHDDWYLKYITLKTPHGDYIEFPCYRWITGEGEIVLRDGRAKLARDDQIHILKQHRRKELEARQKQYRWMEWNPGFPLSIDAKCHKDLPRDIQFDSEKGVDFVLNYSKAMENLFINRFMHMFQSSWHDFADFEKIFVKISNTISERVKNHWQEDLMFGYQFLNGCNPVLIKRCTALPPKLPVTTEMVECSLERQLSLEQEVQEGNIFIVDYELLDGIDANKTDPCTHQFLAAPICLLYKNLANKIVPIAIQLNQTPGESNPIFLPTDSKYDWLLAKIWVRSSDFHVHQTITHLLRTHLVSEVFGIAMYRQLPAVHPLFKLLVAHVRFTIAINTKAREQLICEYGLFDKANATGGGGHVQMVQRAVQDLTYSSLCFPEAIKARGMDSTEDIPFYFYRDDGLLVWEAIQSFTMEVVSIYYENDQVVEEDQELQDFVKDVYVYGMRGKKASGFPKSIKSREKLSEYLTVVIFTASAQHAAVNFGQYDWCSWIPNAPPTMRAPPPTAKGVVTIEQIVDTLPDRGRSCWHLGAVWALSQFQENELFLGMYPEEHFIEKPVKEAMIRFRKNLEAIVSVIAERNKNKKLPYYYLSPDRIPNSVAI

[2] = organism: Mus musculus; test: Compound was tested to inhibit Leukotriene formation in A-23187-stimulated mouse whole blood using […] ex vivo; type: functional
[3] = system: Mus musculus; test: Maximum inhibition of LTB4 at dose 10 mg/kg in mouse; type: functional
[4] = system: Mus musculus; test: Percentage inhibition of LTB4 after 6 hr at dose 10 mg/kg in mouse; type: functional
[5] = target: T2, Polyunsaturated fatty acid 5-lipoxygenase (Rattus norvegicus, UniProt P12527); test: Inhibitory activity against rat 5-lipoxygenase by using continuous oxygen consumption assay.
T2 sequence (P12527 whole entry): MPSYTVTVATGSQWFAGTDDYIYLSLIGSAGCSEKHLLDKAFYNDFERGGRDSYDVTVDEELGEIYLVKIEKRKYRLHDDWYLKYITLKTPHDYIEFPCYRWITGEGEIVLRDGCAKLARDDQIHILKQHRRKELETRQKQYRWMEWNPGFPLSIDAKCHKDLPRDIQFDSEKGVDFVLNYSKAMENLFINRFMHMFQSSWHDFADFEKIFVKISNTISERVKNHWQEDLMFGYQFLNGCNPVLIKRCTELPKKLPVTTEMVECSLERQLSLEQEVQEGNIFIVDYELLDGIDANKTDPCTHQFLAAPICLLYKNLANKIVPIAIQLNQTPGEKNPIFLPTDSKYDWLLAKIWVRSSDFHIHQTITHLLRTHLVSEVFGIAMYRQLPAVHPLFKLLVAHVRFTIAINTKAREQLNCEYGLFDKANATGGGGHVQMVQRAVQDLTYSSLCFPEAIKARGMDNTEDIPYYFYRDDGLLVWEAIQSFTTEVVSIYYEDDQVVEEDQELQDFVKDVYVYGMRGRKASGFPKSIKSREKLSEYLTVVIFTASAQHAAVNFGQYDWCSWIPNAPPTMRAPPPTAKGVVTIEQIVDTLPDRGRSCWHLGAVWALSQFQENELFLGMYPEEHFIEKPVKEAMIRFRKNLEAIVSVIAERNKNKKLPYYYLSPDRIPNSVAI
Procedure, shortened: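 Semipurified cytosolic 5-LO from rat basophilic leukemia (RBL-1) cells; continuous oxygen-electrode assay of oxygen consumption; IC50.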

[6] = organism: Mus musculus; test: Glucuronidation rates in mouse liver microsomes; not detected; type: functional
Procedure, shortened: (§1)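 Liver microsomes (fresh male CD-1 mouse >10 weeks, or frozen human donor) at 0.25–1.0 mg/mL protein. Incubated with 2.5 mM substrate, 15 mM [14C]UDP-glucuronic acid, 10 mM MgCl2 and 2% BSA in 100 mM sodium phosphate pH 7.4, at 37 °C for 1–4 h. Stopped with 20% acetonitrile; glucuronide quantified by HPLC. Mean of duplicates.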

[7] = organism: Homo sapiens; test: Glucuronidation rates in human liver microsomes; type: functional; procedure, shortened: as §1
[8] = system: Mus musculus; test: Percentage inhibition of LTB4 after 6 hr at dose 3 mg/kg in mouse; NS=No Stastistical Significance; type: functional, organism-based; design: dose 3 mg/kg
[9] = system: Mus musculus; test: Maximum inhibition of LTB4 at dose 3 mg/kg in mouse; type: functional
[10] = organism: Mus musculus; test: Inhibition of Leukotriene formation in mouse adoptive peritoneal anaphylaxis assay ex vivo; type: functional
[11] = system: Mus musculus; test: Compound was tested to inhibit Leukotriene formation in mouse sensitized with 1BD8 cells after 7 hr of compound administration, activity expressed as percent of control; type: functional; design: concentration or dose not given beside the values
[12] = organism: Mus musculus; test: Compound was tested to inhibit Leukotriene formation in A-23187-stimulated mouse whole blood using […] ex vivo, activity expressed as percent of control; NS=No Stastistical Significance; type: functional, organism-based
[13] = organism: Mus musculus; test: Glucuronidation rates in mouse liver microsomes; type: functional; procedure, shortened: as §1
[14] = system: Mus musculus; test: Maximum inhibition of LTB4 at dose 6 mg/kg in mouse; type: functional
[15] = system: Mus musculus; test: Percentage inhibition of LTB4 after 6 hr at dose 6 mg/kg in mouse; type: functional
[16] = organism: Homo sapiens; test: Compound was tested to inhibit Leukotriene formation in A-23187-stimulated human whole blood using LTB4 specific RIA in vitro; type: functional
Procedure, shortened: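 Human whole blood stimulated with A23187; LTB4 measured by specific radioimmunoassay. IC50 with 95% confidence limits from linear regression.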

[17] = system: Canis familiaris; test: Compound was administered intravenously in dog to evaluate plasma clearance values; type: ADME, organism-based, Canis lupus familiaris; settings: in vivo, iv
Procedure, shortened: (§2)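 IV infusion over 15 min via saphenous (monkey) or cephalic (dog) vein catheter, 1–1.4 mg/kg in 7.5% (w/v) aqueous (2-hydroxypropyl)-β-cyclodextrin; male cynomolgus monkeys and beagle dogs, N = 3. Chilled plasma analysed by HPLC. Noncompartmental parameters were estimated per animal and then averaged. CLp = dose/AUC, with AUC by linear/log-linear trapezoidal rule.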

[18] = Compound was administered intravenously in mouse to evaluate plasma clearance values; type: ADME, organism-based; settings: iv, read-out: Clp
Procedure, shortened: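 Male CD-1 mice given 0.5 mg/kg IV by lateral tail vein over 5–10 s, in ethanol/propylene glycol 30:70 v/v; N = 3 per time point with terminal sampling under ether. Plasma HPLC, LOQ 0.05 μg/mL. Mean concentration per time point before noncompartmental analysis. Half-life from slope of log-concentration profile; CLp = dose/AUC.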

[19] = Compound was administered intravenously in monkey to evaluate plasma clearance values; type: ADME, organism-based; settings: simiiformes, plasma, iv; read-out: Clp; procedure, shortened: as §2
[20] = Mus musculus, Blood, read-out: ED50

| SMILES | Activity [1] [%] | IC50 [5] [nM] | other results |
| --- | --- | --- | --- |
| NC(=O)N(O)C1CCc2cc(OCc3ccccc3)ccc21 (stereo in doubt; 2a) [listing 1 of 2 here] | -85 | – | – |
| NC(=O)N(O)C1CCc2cc(Oc3ccccc3)ccc21 (configuration not stated) | -88 | 850 | ED50 [2, 20]: 6.4 mg/kg; Max inhibition [3]: 88; inhibition in vivo at 10 mg/kg [4]: 57% |
| NC(=O)N(O)C1CCCc2c1ccc1ccccc21 (configuration not stated) | – | 5600 | – |
| NC(=O)N(O)C1CCCc2cc(OCc3ccccc3)ccc21 (single isomer, unassigned; (+)) [listing 1 of 2 here] | 28 | – | – |
| NC(=O)N(O)C1COc2cc(OCc3ccccc3)ccc21 (single isomer, unassigned; (+)) [listing 1 of 2 here] | – | – | Rate of formation [6]: inactive; Rate of formation (nM (mg of protein)-1) [7]: 2.5 |
| NC(=O)N(O)C1COc2ccc(Oc3ccccc3)cc21 (configuration not stated) | -64 | 3500 | ED50 [2, 20]: 1.9 mg/kg; inhibition [8]: inactive; Max inhibition [9]: 67 |
| NC(=O)N(O)C1CCc2cc(OCc3ccccc3)ccc21 (stereo in doubt; 2a) [listing 2 of 2 here] | – | 780 | ED50 ([10]; Mus musculus): 4 mg/kg; Activity [11]: -31%; ED50 [2, 20]: 2.6 mg/kg |
| NC(=O)N(O)C1CCCc2cc(OCc3ccccc3)ccc21 (stereo in doubt; 3a) | -67 | – | – |
| NC(=O)N(O)C1CCCc2c(OCc3ccccc3)cccc21 (configuration not stated) | -44 | 910 | – |
| NC(=O)N(O)C1CCCc2cc(OCc3ccc4ccccc4c3)ccc21 (configuration not stated) | – | 500 | Activity [12]: inactive |
| COc1ccc(COc2ccc3c(c2)OCC3N(O)C(N)=O)cc1 (configuration not stated) | -73 | 2700 | ED50 [2, 20]: 9.8 mg/kg |
| NC(=O)N(O)C1CCc2cc(OCc3ccccc3)ccc21 (single isomer, unassigned; (+)) | – | 880 | – |
| NC(=O)N(O)C1CCn2c1cc1ccccc12 (configuration not stated) | -74 | 10000 | – |
| NC(=O)N(O)C1COc2cc(OCc3ccccc3)ccc21 (single isomer, unassigned; (-)) | – | – | Rate of formation (nM (mg of protein)-1) [13]: 5.9; Rate of formation (nM (mg of protein)-1) [7]: 60.3 |
| NC(=O)N(O)C1COc2cc(OCc3ccccc3)ccc21 (stereo in doubt; 1a) [listing 1 of 2 here] | – | – | ED50 ([10]; Mus musculus): 3.9 mg/kg; Max inhibition [14]: 91; Activity [11]: -55%; ED50 [2]: 3.9 mg/kg; inhibition in vivo at 6 mg/kg [15]: 87%; IC50 [16]: 4300 nM |
| NC(=O)N(O)C1CCc2cccc(Oc3ccccc3)c21 (configuration not stated) | – | 5600 | – |
| Cc1c2n(c3ccc(C(C)C)cc13)CCC2N(O)C(N)=O (configuration not stated) | – | 1700 | Activity [12]: inactive |
| NC(=O)N(O)C1CCc2cc(OCc3ccccc3)ccc21 (stereo in doubt; (-)2a) [listing 1 of 2 here] | – | 620 | – |
| COc1ccc(COc2ccc3c(c2)CCCC3N(O)C(N)=O)cc1 (configuration not stated) | -81 | 500 | ED50 ([10]; Mus musculus): 4.8 mg/kg; Activity [11]: -13%; ED50 [2, 20]: 4.8 mg/kg |
| CCc1ccc2c(c1)cc1n2CCC1N(O)C(N)=O (configuration not stated) | – | – | Activity [12]: inactive |

| SMILES | Activity [1] [%] | IC50 [5] [nM] | other results |
| --- | --- | --- | --- |
| NC(=O)N(O)C1COc2c1ccc1ccccc21 (configuration not stated) | – | 4200 | – |
| NC(=O)N(O)C1CCn2c1cc1cc(Oc3ccccc3)ccc12 (configuration not stated) | -58 | 520 | – |
| NC(=O)N(O)C1CCCc2cc(-c3ccccc3)ccc21 (configuration not stated) | -52 | 3000 | – |
| NC(=O)N(O)C1CCCc2ccc(OCc3ccccc3)cc21 (configuration not stated) | – | 1000 | Activity [12]: inactive |
| NC(=O)N(O)C1CCCc2cc(OCc3ccccc3)ccc21 (single isomer, unassigned; (-)) | – | 1300 | – |
| NC(=O)N(O)C1CCCc2cc(OCc3ccc(Cl)cc3)ccc21 (configuration not stated) | -70 | 2200 | ED50 ([10]; Mus musculus): 4.5 mg/kg; Activity [11]: 0%; ED50 [2, 20]: 4.5 mg/kg |
| NC(=O)N(O)C1CCn2c1cc1cc(Cl)ccc12 (configuration not stated) | – | 1300 | – |
| COc1ccc2c(c1)CCCC2N(O)C(N)=O (configuration not stated) | – | 48000 | Activity [12]: inactive |
| NC(=O)N(O)C1COc2cc(OCc3ccccc3)ccc21 (single isomer, unassigned; (+)) [listing 2 of 2 here] | – | – | Clp [17]: 3.5 mL/min; clearance [18]: 8.6 mL/min; ED50 [2]: 0.9 mg/kg; clearance [19]: 6.1 mL/min |
| NC(=O)N(O)C1COc2cc(Oc3ccccc3)ccc21 (configuration not stated) | -56 | 3300 | – |
| NC(=O)N(O)C1CCCc2cc(CCc3ccccc3)ccc21 (configuration not stated) | – | 600 | Activity [12]: inactive |
| NC(=O)N(O)C1CCn2c1cc1cc(OCc3ccccc3)ccc12 (configuration not stated) | -68 | 650 | ED50 [10]: 1.8 mg/kg; Activity [11]: -8%; ED50 [2, 20]: 1.8 mg/kg |
| NC(=O)N(O)C1CCCc2ccccc21 (configuration not stated) | -30 | 29000 | – |
| NC(=O)N(O)C1CCc2cc(OCc3ccccc3)ccc21 (stereo in doubt; (-)2a) [listing 2 of 2 here] | 0.9 | – | – |
| Cc1c2n(c3ccc(Oc4ccccc4)cc13)CCC2N(O)C(N)=O (configuration not stated) | -26 | – | – |
| COc1ccc(COc2ccc3c(c2)CCC3N(O)C(N)=O)cc1 (configuration not stated) | – | 1400 | Activity [12]: inactive |
| NC(=O)N(O)C1CCCc2cc(OCc3ccccc3)ccc21 (single isomer, unassigned; (+)) [listing 2 of 2 here] | – | 760 | – |
| NC(=O)N(O)C1CCCc2c(Oc3ccccc3)cccc21 (configuration not stated) | -57 | 840 | – |
| NC(=O)N(O)C1COc2cc(OCc3ccccc3)ccc21 (stereo in doubt; 1a) [listing 2 of 2 here] | -100 | – | – |
